Series [1] can be described thus: Selectivity index, ratio of CC50 for cytotoxicity in dog MDCK cells assessed as reduction in cell viability incubated for 48 hrs by crystal violet staining based assay to […] in dog MDCK cells assessed as reduction in cell viability incubated for 48 hrs by crystal violet staining based assay.
Series [2] in a line: Cmax in mouse at 5 mg/kg, po administered as single dose. More on the design: dose 5 mg/kg, route oral. In kind it is ADME, organism-based. Particulars: in vivo. Put shortly: (§1)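 Male Kunming mice (20-25 g) and male Sprague Dawley rats (180-220 g) were fasted 12 h before dosing. Oral dosing was by gavage as a suspension in 0.5% sodium carboxymethyl cellulose; iv dosing was via tail vein in PEG400. Serial plasma samples were taken to 24 h, protein-precipitated with acetonitrile plus N-CH3 internal standard, and quantified by LC-MS/MS (n=3). Bioavailability = AUCoral/AUCiv.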

Series [3] is described as follows: Tmax in mouse at 5 mg/kg, po administered as single dose. The note with it: in vivo. The class given is ADME, organism-based. An outline of the steps:
(§2)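 Male Kunming mice (20–25 g) and male SD rats (180–220 g) were fasted 12 h before dosing. Compound was suspended in 0.5% CMC-Na and given by gavage (5 mg/kg mice, 3.5 mg/kg rats), or dissolved in PEG400 and given iv via tail vein (0.5 mg/kg mice, 0.35 mg/kg rats). Plasma was sampled from 5 min to 24 h and analysed by LC-MS/MS (n=3). F = AUCoral/AUCiv.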

Series [4] can be described thus: Cmax in rat at 3.5 mg/kg , po administered as single dose. More on the design: dose 3.5 mg/kg, route oral. The note with it: in vivo. In kind it is ADME, organism-based. Put shortly:
as §1

A short description of series [5]: Half life in rat at 3.5 mg/kg , po administered as single dose. The class given is ADME, organism-based. Particulars: in vivo. Put shortly: as §1
Series [6] is described as follows: AUC (0 to t) in rat at 3.5 mg/kg , po administered as single dose. In kind it is ADME, organism-based. Particulars: in vivo. An outline of the steps: as §1
Series [7] in a line: Oral bioavailability in rat at 3.5 mg/kg administered as single dose. The class given is ADME, organism-based. Particulars: in vivo. Put shortly:
as §2

The nature of series [8]: Cumulative drug excretion in rat urine at 3.5 mg/kg, po administered as single dose measured after 72 hrs. In kind it is ADME, organism-based. The note with it: read-out: Drug excretion. An outline of the steps:
(§3)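 Single oral (gavage, 0.5% CMC-Na) or iv (tail vein, PEG400) dosing was given to male Kunming mice or Sprague Dawley rats held in metabolic cages. Urine and feces were collected at intervals to 72 h. Feces were dried, ground and homogenized in water (1:9 w/v). Samples were precipitated with acetonitrile containing internal standard and analysed by LC-MS/MS.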

Series [9] can be described thus: Cumulative drug excretion in rat feces at 3.5 mg/kg, po administered as single dose measured after 72 hrs. In kind it is ADME, organism-based. Particulars: faeces, read-out: Drug excretion. An outline of the steps:
as §3

Series [10] in a line: Metabolic stability in rat liver microsomes at 2 uM after 60 mins. In kind it is ADME, Microsome. The note with it: read-out: Stability. Put shortly:
(§4)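 Mouse, rat or human liver microsomes (final 0.5 mg/mL protein) were preincubated with an NADPH-regenerating system in 50 mM Tris-HCl pH 7.4 at 37 °C for 5 min. Compound was added at 2 µM final and incubated at 37 °C; NADPH-free incubations served as controls. Reactions were quenched with acetonitrile plus internal standard at 60 min. Percent remaining was measured by LC-MS/MS (n=3).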
For orientation: Liver microsomes are vesicles of endoplasmic reticulum, rich in cytochrome P450 enzymes.

Series [11] can be described thus: Metabolic stability in human liver microsomes at 2 uM after 60 mins. The note with it: read-out: Stability. In kind it is ADME, Microsome. Put shortly: as §4
Series [12] concerns Influenza A virus. The series can be described thus: Antiviral activity against Influenza A virus (A/Puerto Rico/8/1934(H1N1)) infected in MDCK cells incubated for 3 days by crystal violet staining based plaque assay. In kind it is functional, organism-based. Particulars: 72 h. An outline of the steps:
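Confluent MDCK monolayers were exposed to 10-fold serial virus dilutions for 1 h at 37 °C, then washed. The overlay was DMEM with 1.5% agarose, 0.02% DEAE-dextran and 1 µg/ml TPCK-trypsin. After 3 days at 37 °C in 5% CO2, cells were fixed with 0.05% glutaraldehyde, stained with 1% crystal violet in 20% ethanol, and plaques were counted.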

Series [13] relates to Influenza A virus. Nature of the series: Antiviral activity against Influenza A virus (A/Puerto Rico/8/1934(H1N1)) infected in Kunming mouse assessed as decrease in pulmonary viral titers at 5 to 10 mg/kg/day, po starting 4 hrs after viral challenge and continued for 4 days by plaque assay. In kind it is functional, organism-based. Put shortly:
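Four-week-old female Kunming mice were infected intranasally with PR8 (500 PFU/mouse in 40 µL PBS), randomized, and dosed once daily orally or intranasally. On day 4 the mice were euthanized; lungs were removed, weighed, homogenized in PBS, and titrated by plaque assay.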

Series [14] has as its system Influenza A virus. The series can be described thus: Antiviral activity against Influenza A virus (A/Puerto Rico/8/1934(H1N1)) infected in Kunming mouse assessed as decrease in lung IL6 level at 20 to 40 ug/day dosed intranasally starting 4 hrs after viral challenge and continued for 4 days by ELISA. In kind it is functional, organism-based. Put shortly:
(§5)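 Four-week-old female Kunming mice received PR8 intranasally (500 PFU/mouse in 40 µL PBS) and were then dosed once daily orally or intranasally. Lungs were collected on day 4, and TNF-α and IL-6 in lung tissue were measured by ELISA.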
In general terms: An ELISA detects its analyte on a solid surface through an enzyme-linked reagent.

Series [15] relates to Influenza A virus. The series can be described thus: Antiviral activity against Influenza A virus (A/Puerto Rico/8/1934(H1N1)) infected in Kunming mouse assessed as decrease in lung TNFalpha level at 5 to 10 mg/kg/day, po starting 4 hrs after viral challenge and continued for 4 days by ELISA. In kind it is functional, organism-based. An outline of the steps: as §5
The subject of series [16] is Influenza A virus. Nature of the series: Antiviral activity against Influenza A virus (A/Puerto Rico/8/1934(H1N1)) infected in Kunming mouse assessed as decrease in lung IL6 level at 5 to 10 mg/kg/day, po starting 4 hrs after viral challenge and continued for 4 days by ELISA. In kind it is functional, organism-based. Put shortly:
as §5

Series [17] can be described thus: Toxicity in Kunming mouse assessed as effect on AST level at 5 to 10 mg/kg/day, po for 7 days. The note with it: in vivo, 168 h. The class given is organism-based. Put shortly:
(§6)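 Male Kunming mice (20–25 g) received compound orally at 5 or 10 mg/kg/day, suspended in 0.5% sodium carboxymethyl cellulose, once daily for 7 days; controls received vehicle. Serum was collected under isoflurane 24 h after the last dose. AST, ALT, CR, BUN, LDH, CK and CK-MB were measured with commercial kits.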

A short description of series [18]: Toxicity in Kunming mouse assessed as effect on ALT level at 5 to 10 mg/kg/day, po for 7 days. The note with it: in vivo, 168 h. The class given is organism-based. Put shortly:
as §6

Series [19] has as its system Influenza A virus. The series can be described thus: Antiviral activity against Influenza A virus (A/Puerto Rico/8/1934(H1N1)) infected in MDCK cells assessed as decrease in viral titers at 50 ug/ml pre-treated with virus before infection and measured 24 hrs post infection by HA assay. In kind it is functional, organism-based. Put shortly: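 MDCK cells were infected at high moi (≈3.0 PFU/cell). Virus-containing supernatants were serially diluted 2-fold and mixed with an equal volume of 1% chicken red blood cells. After 60 min at 4 °C, wells were scored for button sedimentation versus opaque agglutination to give titers.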

The subject of series [20] is Influenza A virus. The series can be described thus: Antiviral activity against luciferase tagged Influenza A virus H5N1 pseudovirus infected in MDCK cells assessed as reduction in virus infection incubated for 48 hrs by luciferase reporter gene assay. The class given is functional, organism-based. An outline of the steps: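 MDCK cells infected with luciferase-expressing H5N1 HA/NA pseudotyped HIV-based virus were treated with compound under four different treatment regimens. Infection was quantified by firefly luciferase glow assay.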

Series [21] can be described thus: Binding affinity to Influenza A virus (A/Aichi/2/1968(H3N2)) Hemagglutinin at 1.5625 to 50 uM by SPR assay. Put shortly:
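HA protein was immobilized on CM5 chips. Compound (50, […], 12.5, 6.25, 3.125, 1.5625 µM) was injected for 2 min, followed by a 10-min PBST wash and regeneration with 2 mM NaOH for 30 s. Runs were at 25 °C with 2 µl/s flow, using a blank HA-free reference channel. KD was obtained from kinetic fitting.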
A general note: SPR reads the build-up and loss of mass on a sensor chip optically.

The structures appear in SMILES notation. Activity calls are given as the source filed them.

Consider `CC(=O)c1cc(C)c(O)c(Cc2[nH]c3ccccc3c2Cc2c(O)c(C)cc(C(C)=O)c2O)c1O`, for which the “Ratio CC50/IC50” value in series [1] worked out at 55.8. For the same compound, the highest concentration (Cmax) was 16 ng/mL in [2] and 287 ng/mL in series [4]. In series [3], the Tmax was determined as 4 h. In series [5], this compound had a half-life of 3.3 h. For the same compound, in series [6], the AUC(0-t) turned out to be 1360 ng·h/mL. In series [7], the bioavailability was 1.4%. Moreover, the dose excreted at 72 h was found to be 0.004% in series [8] and 96.4% in series [9]. The values for the remaining at 1 h, 2 µM in series [10] and in series [11] were 36.6% and 71.6%, respectively. The compound also came in with an IC50 in the series on Influenza A virus [12] below 13 µg/mL. In addition, the outcome in the series on Influenza A virus [13], in the series on Influenza A virus [14], with Influenza A virus [15], with Influenza A virus [16] and in the series with Influenza A virus [19] was Active. Further, the Activity result in [17] was “Non-Toxic”; in series [18] it was “Non-Toxic”; in the series on Influenza A virus [20] it was “Dose-dependent effect”. In series [21], the equilibrium dissociation constant (Kd) is 7.3 µM.

One may read the Cmax as the maximum level reached in the sampled fluid or tissue. A word on the Tmax: it is the time at which the peak concentration occurs. One may read the half-life as the time needed for the level to fall by half in the phase considered. Higher therefore signals slow decline. Usually AUC(0-t) stands for exposure summed from dosing to a finite time, without extrapolation to infinity. Broadly, the bioavailability is dose-corrected exposure relative to a reference, in per cent. A high value points to much systemic uptake. In general, IC50 refers to the midpoint of a concentration-inhibition curve. Read a low IC50 as greater potency. What is called Kd is the free concentration of one partner at which half of the binding sites on the other are occupied at equilibrium, for simple one-to-one binding. Low values mean tighter binding, high ones weaker binding.

The values above are taken from ChEMBL document CHEMBL4619773, “Chemoreactive-Inspired Discovery of Influenza A Virus Dual Inhibitor to Block Hemagglutinin-Mediated Adsorption and Membrane Fusion” (J Med Chem, 2020).
